According to paper PMC4788533 (Investigational new drugs, 2015):

How the values were obtained:
[1] = Selumetinib plasma pharmacokinetics; format: in vivo, human; conditions: for Log (Cmax (ng/mL) – dose normalized) / Log(AUC 0-∞ (ng/mL × hr) – dose normalized): mean ± SD; for half-life: T ½
Summary of the method: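 Patients with refractory solid tumours or KRAS-mutant CRC took oral MEK inhibitor capsules fasting, with the morning dose ≥1 h before the anti-EGFR antibody (400 mg/m2 IV load, then 250 mg/m2 weekly; 28-day cycles). EDTA plasma was drawn at baseline and 0.5–12 h post-dose on C1D1, and assayed by validated LC-MS/MS (LOD 3.91 ng/ml). Analysis was noncompartmental. Dose levels 1–2 were pooled.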

[2] = format: in vivo, human; conditions: PO BID, with cetuximab 250 mg/m^2 weekly following a 400 mg/m^2 load
ERK phosphorylation = conditions: peripheral blood mononuclear cells and tumor biopsies; cited from earlier work
[3] = solid formulation, orally twice daily; cited from earlier work
[4] = day 1 of cycle 1, dose level 1 (selumetinib 50mg), N=6, mean ± SD
[5] = day 1 of cycle 1, dose level 1 and 2 combined (N=10)
[6] = day 1 of cycle 1, dose level 2 (selumetinib 50mg), N=4, mean ± SD
[7] = day 1 of cycle 1, dose level 3 incl. expansion cohort (N=22)
[8] = human, plasma, oral, 50 mg, day 1 of cycle 1, dose level 1 (selumetinib 50mg), N=6, mean ± SD
[9] = human, plasma, oral, 50 mg, day 1 of cycle 1, dose level 2 (selumetinib 50mg), N=4, mean ± SD

With `Cn1cnc2c(F)c(Nc3ccc(Br)cc3Cl)c(C(=O)NOCCO)cc21` [selumetinib] the Cl/F [1, 4] was 23.9 ± 5.48 L/h, the V/F [1, 4] was 76.9 ± 18.1 L and the “Log (Cmax (ng/mL) – dose normalized)” value [1, 5] was 3.19 ± 0.23. For the same compound, the “Log(AUC 0-∞ (ng/mL × hr) – dose normalized)” value [1, 5] was 4.23 ± 0.17, the Cmax ([1]; day 1 of cycle 1, dose level 2 (selumetinib 50mg), N=4, geometric mean (CV)) was 1143 (CV 0.28) ng/mL and the Cl/F [1, 6] was 21.0 ± 2.53 L/h. For the same compound, the V/F [1, 6] was 70.4 ± 19.7 L, the “Log (Cmax (ng/mL) – dose normalized)” value [1, 7] was 3.00 ± 0.43 and the “Log(AUC 0-∞ (ng/mL × hr) – dose normalized)” value [1, 7] was 4.24 ± 0.54. It also gave an AUC ([1]; human, plasma, oral) of 3210 to 5200 ng·h/mL, an AUC(0-inf) ([1]; human, plasma, oral, 50 mg, day 1 of cycle 1, dose level 1 (selumetinib 50mg), N=6, geometric mean (CV)) of 3210 ng·h/mL and an AUC(0-inf) ([1]; human, plasma, oral, 50 mg, day 1 of cycle 1, dose level 1 and 2 combined (50mg dose, N=10), geometric mean (CV)) of 3450 ng·h/mL. It also gave an AUC(0-inf) ([1]; human, plasma, oral, 50 mg, day 1 of cycle 1, dose level 2 (selumetinib 50mg), N=4, geometric mean (CV)) of 3610 ng·h/mL, a Cmax ([1]; human, plasma, oral, 50 mg, Cmax, day 1 of cycle 1, dose level 1 (selumetinib 50mg), N=6, geometric mean (CV)) of 1320 ng/mL and a half-life [1, 8] of 2.28 ± 0.55 h. For the same compound, the half-life [1, 9] was 2.31 ± 0.55 h, the Tmax [1, 8] was 1.13 ± 0.25 h and the Tmax [1, 9] was 1.92 ± 1.28 h. The “maximum tolerated dose of the combination, selumetinib part” value [2] was 75 mg, the “ERK phosphorylation following selumetinib treatment” value (ERK phosphorylation) was “Inhibition of ERK phosphorylation was observed” and the “maximum tolerated dose (MTD) of selumetinib, single agent” value [3] was 75 mg.
